# Laboratory results published in ChEMBL document CHEMBL4033653, “Effect of 1,2,3-triazole salts, non-classical bioisosteres of miltefosine, on Leishmania amazonensis” (Bioorg Med Chem, 2017).
# What was measured:
# Leishmania amazonensis [1] = assay: Induction of autophagy in Leishmania amazonensis IFLA/BR/1967/PH8 promastigotes at 20 uM after 24 hrs by MDC staining-based fluorometric analysis relative to control; format: functional
# Method in brief: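 Exponential WT promastigotes (1x10^7 cells/mL) treated 24 h at 25 °C; washed, adjusted to 10x10^6 cells/mL, 100 µM monodansylcadaverine 1 h dark at 25 °C; fluorescence 335/460 nm versus untreated; three independent experiments.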
# Leishmania amazonensis [2] = assay: Induction of apoptosis in Leishmania amazonensis IFLA/BR/1967/PH8 promastigotes assessed as late apoptotic population at 10 uM after 24 hrs by Annexin V-FITC/PI staining based flow cytometric analysis (reference value: 2.62%); format: functional
# Method in brief: (§1)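 Exponential-phase WT promastigotes (1x10^7 cells/mL) cultured 24 h at 25 °C; stained annexin V-FITC plus PI, flow cytometry with 10,000 events gated on parasites; quadrant percentages; three independent experiments.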
# [3] = Selectivity index, ratio of CC50 for mouse peritoneal macrophages to IC50 for Leishmania amazonensis IFLA/BR/1967/PH8 amastigotes
# Method in brief: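 SI = CC50 for mouse peritoneal macrophages / amastigote IC50. […] IC50: WT-infected macrophages treated with 0.78–100.0 µM in sterile water; burden scored by counting amastigotes and infected/uninfected cells in at least 200 macrophages. Three experiments in duplicate.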
# Leishmania amazonensis [4] = assay: Induction of mitochondrial membrane potential loss in Leishmania amazonensis IFLA/BR/1967/PH8 promastigotes at 5 uM after 24 hrs by JC-1 staining-based spectrofluorometric analysis relative to control; format: functional
# Method in brief: (§2)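 Exponential WT promastigotes (1x10^7 cells/mL) treated 24 h at 25 °C; washed, JC-1 loaded, read at 485/528 and 540/600 nm; Δψm as 600/528 ratio, untreated = 100%; FCCP 20.0 µM for 30 min as positive control; three experiments in triplicate.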
# Leishmania amazonensis [5] = assay: Induction of mitochondrial membrane potential loss in Leishmania amazonensis IFLA/BR/1967/PH8 promastigotes at 10 uM after 24 hrs by JC-1 staining-based spectrofluorometric analysis relative to control; format: functional; method in brief: as §2
# Leishmania amazonensis [6] = assay: Induction of apoptosis in Leishmania amazonensis IFLA/BR/1967/PH8 promastigotes assessed as early apoptotic population at 10 uM after 24 hrs by Annexin V-FITC/PI staining based flow cytometric analysis (reference value: 5.29%); format: functional; method in brief: as §1
# Leishmania amazonensis [7] = assay: Induction of apoptosis in Leishmania amazonensis IFLA/BR/1967/PH8 promastigotes assessed as necrotic population at 2.5 uM after 24 hrs by Annexin V-FITC/PI staining based flow cytometric analysis (reference value: 0.03%); format: functional
# Leishmania amazonensis [8] = assay: Antileishmanial activity against Leishmania amazonensis IFLA/BR/1967/PH8 promastigotes transfected with red fluorescent protein after 72 hrs by MTT assay; format: functional; details: IFLA/BR/1967/PH8, 72 h
# Leishmania amazonensis [9] = assay: Induction of apoptosis in Leishmania amazonensis IFLA/BR/1967/PH8 promastigotes assessed as necrotic population at 20 uM after 24 hrs by Annexin V-FITC/PI staining based flow cytometric analysis (reference value: 0.03%); format: functional; method in brief: as §1
# Leishmania amazonensis [10] = assay: Induction of apoptosis in Leishmania amazonensis IFLA/BR/1967/PH8 promastigotes assessed as late apoptotic population at 2.5 uM after 24 hrs by Annexin V-FITC/PI staining based flow cytometric analysis (reference value: 2.62%); format: functional
# [11] = Hemolytic activity in human erythrocytes at 9.4 to 150 uM relative to control; format: ADME, cell-based, Erythrocyte; details: read-out: Activity
# Method in brief: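 Fresh human red cells suspended in PBS incubated with the compound; 1% saponin as positive control, untreated as negative; three experiments in triplicate.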
# Leishmania amazonensis [12] = assay: Induction of ROS accumulation in Leishmania amazonensis IFLA/BR/1967/PH8 promastigotes at 2.5 uM after 72 hrs by H2DCFDA staining-based fluorometric analysis relative to control; format: functional
# Method in brief: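 WT (PH8) promastigotes in exponential phase, untreated or exposed to 2.5–20.0 µM at 25 °C. Cells adjusted to 2x10^7 promastigotes in PBS, then loaded with H2DCFDA for 30 min in the dark at room temperature. Fluorescence read at ex 485/em 528 nm. Positive control was miltefosine 22.0 µM. Reported as arbitrary fluorescence units, mean of three independent experiments.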
# [13] = Cytotoxicity against mouse peritoneal macrophages after 72 hrs by MTT assay; format: cell-based, Peritoneal macrophage; details: peritoneal macrophages
# Leishmania amazonensis [14] = assay: Antileishmanial activity against Leishmania amazonensis IFLA/BR/1967/PH8 amastigotes infected in murine macrophages at 1.8 uM incubated for 72 hrs followed by compound washout measured after 72 hrs by microscopic method relative to control; format: functional; details: IFLA/BR/1967/PH8, 72 h
# Method in brief: (§3)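 Macrophages infected with WT PH8 parasites treated 72 h at 33 °C, 5% CO2; washed twice in PBS, then held in drug-free Warren's medium + 10% serum at 25 °C for 72 h; viable promastigotes counted microscopically versus untreated; three independent experiments in duplicate.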
# Leishmania amazonensis [15] = assay: Antileishmanial activity against Leishmania amazonensis IFLA/BR/1967/PH8 amastigotes infected in murine macrophages at 0.9 uM incubated for 72 hrs followed by compound washout measured after 72 hrs by microscopic method relative to control; format: functional; details: IFLA/BR/1967/PH8, 72 h; method in brief: as §3
# Leishmania amazonensis [16] = assay: Induction of apoptosis in Leishmania amazonensis IFLA/BR/1967/PH8 promastigotes assessed as early apoptotic population at 20 uM after 24 hrs by Annexin V-FITC/PI staining based flow cytometric analysis (reference value: 5.29%); format: functional; method in brief: as §1
# Leishmania amazonensis [17] = assay: Induction of ROS accumulation in Leishmania amazonensis IFLA/BR/1967/PH8 promastigotes at 20 uM after 72 hrs by H2DCFDA staining-based fluorometric analysis relative to control; format: functional
# Method in brief: (§4)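 WT exponential-phase promastigotes treated at 25 °C; adjusted to 2x10^7 cells in PBS, loaded with H2DCFDA 30 min dark at room temperature; fluorescence 485/528 nm versus untreated; three independent experiments.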
# Leishmania amazonensis [18] = assay: Induction of apoptosis in Leishmania amazonensis IFLA/BR/1967/PH8 promastigotes assessed as necrotic population at 5 uM after 24 hrs by Annexin V-FITC/PI staining based flow cytometric analysis (reference value: 0.03%); format: functional; method in brief: as §1
# Leishmania amazonensis [19] = assay: Induction of apoptosis in Leishmania amazonensis IFLA/BR/1967/PH8 promastigotes assessed as late apoptotic population at 5 uM after 24 hrs by Annexin V-FITC/PI staining based flow cytometric analysis (reference value: 2.62%); format: functional; method in brief: as §1
# Leishmania amazonensis [20] = assay: Induction of ROS accumulation in Leishmania amazonensis IFLA/BR/1967/PH8 promastigotes at 10 uM after 72 hrs by H2DCFDA staining-based fluorometric analysis relative to control; format: functional; method in brief: as §4
# Leishmania amazonensis [21] = assay: Antileishmanial activity against Leishmania amazonensis IFLA/BR/1967/PH8 amastigotes infected in murine macrophages at 3.6 uM incubated for 72 hrs followed by compound washout measured after 72 hrs by microscopic method relative to control; format: functional; details: IFLA/BR/1967/PH8, 72 h; method in brief: as §3
# Leishmania amazonensis [22] = assay: Induction of lipid inclusions in Leishmania amazonensis IFLA/BR/1967/PH8 promastigotes at 10 uM after 24 hrs by Nile Red satining-based spectrofluorometric analysis relative to control; format: functional
# Method in brief: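 WT (PH8) promastigotes at 1x10^7 cells/mL in exponential phase, cultured 24 h at 25 °C with or without 2.5–20.0 µM. Parasites incubated with Nile Red, then fluorescence measured spectrofluorometrically. Reported as arbitrary fluorescence units versus untreated parasites, mean of three experiments run in triplicate.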
smiles,measurement,setting,value
CC(=O)[O-].CCCCCCCCCCn1cc(CO)[n+](C)n1,Activity,Leishmania amazonensis [1],49.8%
same,Activity,Leishmania amazonensis [2],11.16%
same,Ratio CC50/IC50,[3],128.8
same,Activity,Leishmania amazonensis [4],20%
same,Activity,Leishmania amazonensis [5],32.5%
same,Activity,Leishmania amazonensis [6],28.56%
same,Activity,Leishmania amazonensis [7],0.16%
same,IC50,Leishmania amazonensis [8],15.6 µM
same,Activity,Leishmania amazonensis [9],3.97%
same,Activity,Leishmania amazonensis [10],0.82%
same,hemolysis at up to 150 µM,[11],< 5%
same,Activity,Leishmania amazonensis [12],38.4%
same,CC50 at 72 h,[13],116 µM
same,inhibition at 1.8 µM,Leishmania amazonensis [14],69%
same,inhibition at 0.9 µM,Leishmania amazonensis [15],61.9%
same,Activity,Leishmania amazonensis [16],30.92%
same,Activity,Leishmania amazonensis [17],75.5%
same,Activity,Leishmania amazonensis [18],0.3%
same,Activity,Leishmania amazonensis [19],1.58%
same,Activity,Leishmania amazonensis [20],54%
same,inhibition at 3.6 µM,Leishmania amazonensis [21],83.1%
same,fold change (FC),Leishmania amazonensis [22],1.9
